Measured values as given in ChEMBL document CHEMBL1156153, “Novel benzofuran-3-one indole inhibitors of PI3 kinase-alpha and the mammalian target of rapamycin: hit to lead studies” (Bioorg Med Chem Lett, 2010).
≈ marks a conversion by molar mass, not a printed value.

Columns and labels:
PC-3 = experiment: Antiproliferative activity against human PC3 cells; assay type: functional, cell-based
Method in brief: (§1)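 Cell growth density monitored in Caco-2 (epithelial colorectal adenocarcinoma), LoVo (colon carcinoma) and PC3MM2/PC3 (prostate cancer) cultures; IC50 from means of two experiments.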

[1] = biological target: Phosphatidylinositol 4,5-bisphosphate 3-kinase catalytic subunit gamma isoform (Homo sapiens, UniProt P48736); experiment: Inhibition of PI3Kgamma
Method in brief: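 Fluorescence polarization assays for PI3K-α (p110α) and PI3K-γ (p110γ) monitored PIP3 production.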

Caco-2 = experiment: Antiproliferative activity against human Caco-2 cells; assay type: functional, cell-based; method in brief: as §1
[2] = biological target: Phosphatidylinositol 4,5-bisphosphate 3-kinase catalytic subunit alpha isoform (Homo sapiens, UniProt P42336); experiment: Inhibition of PI3Kalpha
LoVo = experiment: Antiproliferative activity against human LoVo cells; assay type: functional, cell-based; method in brief: as §1
[3] = biological target: Serine/threonine-protein kinase mTOR (Homo sapiens, UniProt P42345); experiment: Inhibition of mTOR
Method in brief: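 DELFIA-format mTOR kinase assay monitoring phosphorylation of His6-S6K substrate.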

[4] = Aqueous solubility at pH 7.4; assay type: physicochemical
Method in brief: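 Aqueous solubility measured at pH 7.4, reported in µg/mL.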

CYP3A4 = CYP3A4 (Homo sapiens, UniProt P08684); experiment: Inhibition of CYP3A4 at 3 uM; assay type: ADME
[5] = Inhibition of PI3K in human PC3 cells assessed as inhibition AKT phosphorylation after 6 hrs by densitometry; assay type: cell-based; settings: PC-3, 6 h
Method in brief: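 PC-3 prostate cancer cells exposed to DMSO, 10 µM […] as positive control, or graded doses of test agent for 6 h. Lysates immunoblotted for Akt phosphorylated at Thr308 and for p-4EBP1. Inhibition assessed by densitometry of the p-Akt blots.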

Sequence of CYP3A4 (P08684 whole entry): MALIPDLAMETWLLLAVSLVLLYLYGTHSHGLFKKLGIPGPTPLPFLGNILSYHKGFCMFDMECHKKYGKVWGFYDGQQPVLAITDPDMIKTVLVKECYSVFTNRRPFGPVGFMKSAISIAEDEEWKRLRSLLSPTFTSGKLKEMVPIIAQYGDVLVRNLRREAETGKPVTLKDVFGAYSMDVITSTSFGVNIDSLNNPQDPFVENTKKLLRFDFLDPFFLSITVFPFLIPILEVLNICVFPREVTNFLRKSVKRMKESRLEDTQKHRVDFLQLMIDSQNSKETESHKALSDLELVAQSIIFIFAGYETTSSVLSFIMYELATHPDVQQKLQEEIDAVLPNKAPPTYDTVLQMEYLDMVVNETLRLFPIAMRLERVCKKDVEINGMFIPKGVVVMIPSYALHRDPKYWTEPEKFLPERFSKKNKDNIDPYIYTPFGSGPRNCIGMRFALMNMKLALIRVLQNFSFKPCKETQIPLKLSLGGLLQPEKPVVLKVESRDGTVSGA
Sequence of Phosphatidylinositol 4,5-bisphosphate 3-kinase catalytic subunit alpha isoform (P42336 whole entry, canonical isoform): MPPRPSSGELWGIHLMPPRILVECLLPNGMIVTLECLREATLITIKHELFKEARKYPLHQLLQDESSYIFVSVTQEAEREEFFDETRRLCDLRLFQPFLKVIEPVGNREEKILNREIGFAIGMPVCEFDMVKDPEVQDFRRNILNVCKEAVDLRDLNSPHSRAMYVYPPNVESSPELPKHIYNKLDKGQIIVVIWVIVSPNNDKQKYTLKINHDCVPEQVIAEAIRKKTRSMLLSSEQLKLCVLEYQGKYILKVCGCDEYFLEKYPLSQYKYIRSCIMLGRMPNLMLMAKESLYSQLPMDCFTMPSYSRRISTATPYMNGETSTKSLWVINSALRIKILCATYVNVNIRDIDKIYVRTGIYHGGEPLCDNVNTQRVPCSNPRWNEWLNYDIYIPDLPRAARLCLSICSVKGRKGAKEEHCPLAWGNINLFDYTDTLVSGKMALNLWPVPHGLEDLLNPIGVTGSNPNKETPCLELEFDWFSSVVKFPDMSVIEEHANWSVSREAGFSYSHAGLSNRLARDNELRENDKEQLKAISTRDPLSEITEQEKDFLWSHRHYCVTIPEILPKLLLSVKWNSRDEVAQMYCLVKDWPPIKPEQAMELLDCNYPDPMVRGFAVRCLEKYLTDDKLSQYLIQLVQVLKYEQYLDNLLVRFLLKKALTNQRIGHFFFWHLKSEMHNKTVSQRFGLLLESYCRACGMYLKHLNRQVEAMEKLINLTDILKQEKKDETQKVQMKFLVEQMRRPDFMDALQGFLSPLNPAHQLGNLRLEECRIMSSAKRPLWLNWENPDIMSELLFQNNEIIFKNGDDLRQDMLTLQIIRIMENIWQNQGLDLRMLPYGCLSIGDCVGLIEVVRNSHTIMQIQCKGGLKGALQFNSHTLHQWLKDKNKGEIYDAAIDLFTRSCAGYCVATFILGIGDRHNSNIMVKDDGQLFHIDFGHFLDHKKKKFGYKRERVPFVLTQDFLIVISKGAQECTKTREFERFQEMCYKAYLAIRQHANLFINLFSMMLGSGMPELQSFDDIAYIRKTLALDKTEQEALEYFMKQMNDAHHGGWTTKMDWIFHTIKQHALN
Sequence of Phosphatidylinositol 4,5-bisphosphate 3-kinase catalytic subunit gamma isoform (P48736 whole entry, canonical isoform): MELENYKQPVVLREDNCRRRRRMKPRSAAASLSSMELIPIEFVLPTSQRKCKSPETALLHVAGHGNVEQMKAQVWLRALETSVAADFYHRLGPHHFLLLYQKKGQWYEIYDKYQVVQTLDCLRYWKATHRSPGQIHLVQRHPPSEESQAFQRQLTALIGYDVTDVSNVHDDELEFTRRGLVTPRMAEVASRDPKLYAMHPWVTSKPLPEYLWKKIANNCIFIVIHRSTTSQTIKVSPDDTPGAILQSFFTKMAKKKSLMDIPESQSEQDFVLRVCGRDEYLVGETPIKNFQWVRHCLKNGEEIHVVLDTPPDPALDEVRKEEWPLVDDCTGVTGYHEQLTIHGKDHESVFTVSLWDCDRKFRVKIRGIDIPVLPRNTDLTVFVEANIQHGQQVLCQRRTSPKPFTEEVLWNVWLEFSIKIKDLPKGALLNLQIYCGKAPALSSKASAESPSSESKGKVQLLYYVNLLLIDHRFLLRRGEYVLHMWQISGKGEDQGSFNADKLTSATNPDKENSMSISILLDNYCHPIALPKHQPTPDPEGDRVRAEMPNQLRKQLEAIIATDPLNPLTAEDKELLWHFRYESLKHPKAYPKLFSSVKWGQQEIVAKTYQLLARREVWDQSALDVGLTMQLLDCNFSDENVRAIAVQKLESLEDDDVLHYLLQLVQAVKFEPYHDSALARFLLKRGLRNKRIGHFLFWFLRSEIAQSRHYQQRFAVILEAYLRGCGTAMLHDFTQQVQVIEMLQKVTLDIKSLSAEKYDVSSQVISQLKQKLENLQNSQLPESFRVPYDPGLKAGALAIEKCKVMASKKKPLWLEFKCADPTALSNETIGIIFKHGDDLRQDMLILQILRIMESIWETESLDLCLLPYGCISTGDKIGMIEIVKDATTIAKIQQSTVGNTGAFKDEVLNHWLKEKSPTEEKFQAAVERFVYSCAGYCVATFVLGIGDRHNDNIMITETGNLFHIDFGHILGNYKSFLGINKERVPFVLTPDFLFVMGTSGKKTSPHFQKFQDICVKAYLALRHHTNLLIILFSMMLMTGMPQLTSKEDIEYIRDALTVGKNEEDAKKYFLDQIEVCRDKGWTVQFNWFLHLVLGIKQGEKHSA

Structure (SMILES)	IC50 (PC-3)	IC50 [1]	IC50 (Caco-2)	IC50 [2]	IC50 (LoVo)	IC50 [3]	solubility [4]	inhibition at 3 µM (CYP3A4)	IC50 [5]
COc1ccc2c(c1)c(/C=C1\Oc3cc(O)cc(O)c3C1=O)c(C)n2CCN1CCN(C)CC1	2400 nM	473 nM	4700 nM	5 nM	2200 nM	11 nM	30 µg/mL (≈ 64.7 µM)		
O=C1/C(=C/c2c(-c3ccc(F)cc3)[nH]c3ccccc23)Oc2cc(O)cc(O)c21							1 µg/mL (≈ 2.58 µM)		
O=C1/C(=C/c2c(-c3ccc4ccccc4c3)[nH]c3ccccc23)Oc2cc(O)cc(O)c21							1 µg/mL (≈ 2.38 µM)		
O=C1/C(=C/c2c(-c3ccccc3)[nH]c3ccccc23)Oc2cc(O)cc(O)c21		2780 nM		1030 nM		130 nM	1 µg/mL (≈ 2.71 µM)		
Cn1cc(/C=C2\Oc3cc(O)cc(O)c3C2=O)c2ccccc21						800 nM	2 µg/mL (≈ 6.51 µM)		
COc1ccc2c(c1)c(/C=C1\Oc3cc(O)cc(O)c3C1=O)c(C)n2CCN(C)C	1800 nM	283 nM	2800 nM	9 nM	1700 nM	18 nM	1 µg/mL (≈ 2.45 µM)		
COc1ccc2c(c1)c(/C=C1\Oc3cc(O)cc(O)c3C1=O)c(C)n2CCCN1CCN(CCO)CC1	10000 nM	109 nM	10000 nM	6 nM	10000 nM	108 nM	36 µg/mL (≈ 70.9 µM)		
Cc1[nH]c2ccc(Br)cc2c1/C=C1\Oc2cc(O)cc(O)c2C1=O							1 µg/mL (≈ 2.59 µM)		
O=C1/C(=C/c2c(-c3ccccn3)[nH]c3ccccc23)Oc2cc(O)cc(O)c21				3650 nM		22 nM	3 µg/mL (≈ 8.1 µM)		
COc1ccc2c(c1)c(/C=C1\Oc3cc(O)cc(O)c3C1=O)cn2CCCN1CCOCC1		646 nM		42 nM		430 nM	3 µg/mL (≈ 6.66 µM)	42%	
COc1ccc2c(c1)c(/C=C1\Oc3cc(O)cc(O)c3C1=O)c(C)n2CCN1CCOCC1	1500 nM	155 nM	2000 nM	11 nM	2300 nM	9 nM	6 µg/mL (≈ 13.3 µM)	64%	
COc1ccc2c(c1)c(/C=C1\Oc3cc(O)cc(O)c3C1=O)cn2CCCN1CCN(CCO)CC1		1360 nM		37 nM		1650 nM	25 µg/mL (≈ 50.7 µM)		
COc1ccc2c(c1)c(/C=C1\Oc3cc(O)cc(O)c3C1=O)c(C)n2CCCN1CCN(C)CC1	9500 nM	402 nM	10000 nM	15 nM	7500 nM	153 nM	10 µg/mL (≈ 20.9 µM)		
O=C1/C(=C/c2c[nH]c3ccccc23)Oc2cc(O)cc(O)c21				6750 nM		9200 nM	14 µg/mL (≈ 47.7 µM)		
O=C1/C(=C/c2c[nH]c3ccc(Cl)cc23)Oc2cc(O)cc(O)c21							1 µg/mL (≈ 3.05 µM)		
COc1ccc2[nH]c(C)c(/C=C3\Oc4cc(O)cc(O)c4C3=O)c2c1	4000 nM	25 nM	9000 nM	3 nM	3600 nM	3 nM	1 µg/mL (≈ 2.96 µM)	79%	
Cn1c(-c2ccccc2)c(/C=C2\Oc3cc(O)cc(O)c3C2=O)c2ccccc21				2670 nM		96 nM	2 µg/mL (≈ 5.22 µM)		
COc1ccc2[nH]c(-c3ccccc3)c(/C=C3\Oc4cc(O)cc(O)c4C3=O)c2c1	800 nM	11 nM	2100 nM		1200 nM	10 nM		77%	385 nM
COc1ccc2c(c1)c(/C=C1\Oc3cc(O)cc(O)c3C1=O)c(C)n2CCCN1CCOCC1	2400 nM	76 nM	4700 nM	8 nM	4600 nM	18 nM	1 µg/mL (≈ 2.15 µM)	68%	
O=C1/C(=C/c2c(-c3ccc(Cl)cc3)[nH]c3ccccc23)Oc2cc(O)cc(O)c21							1 µg/mL (≈ 2.48 µM)		
COc1ccc2[nH]cc(/C=C3\Oc4cc(O)cc(O)c4C3=O)c2c1							12 µg/mL (≈ 37.1 µM)	58%	
COc1ccc2[nH]c(-c3cccnc3)c(/C=C3\Oc4cc(O)cc(O)c4C3=O)c2c1	1900 nM	9 nM	7500 nM	1 nM	4700 nM	1 nM	1 µg/mL (≈ 2.5 µM)	57%	
COc1ccc2c(c1)c(/C=C1\Oc3cc(O)cc(O)c3C1=O)c(C)n2C	1300 nM	54 nM	7200 nM	7 nM	2500 nM	4 nM	1 µg/mL (≈ 2.85 µM)	75%	
COc1ccc2c(c1)c(/C=C1\Oc3cc(O)cc(O)c3C1=O)cn2C		587 nM		106 nM		62 nM	1 µg/mL (≈ 2.96 µM)		
COc1ccc2c(c1)c(/C=C1\Oc3cc(O)cc(O)c3C1=O)c(C)n2CCCN(C)C	2800 nM	404 nM	9300 nM		5700 nM	118 nM	32 µg/mL (≈ 75.7 µM)		
COc1ccc2c(c1)c(/C=C1\Oc3cc(O)cc(O)c3C1=O)cn2CCCN(C)C		2420 nM		40 nM		2120 nM	32 µg/mL (≈ 78.3 µM)		
